# From PubChem BioAssay AID588682 (Southern Research Specialized Biocontainment Screening …, 2011)
# The source made the active and inactive calls.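 Rule for the calls: active = inhibition of 30% or more at any tested concentration; inactive = the rest.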
# Test system: M17 leucyl aminopeptidase (Plasmodium falciparum 3D7)
# Assay: Inhibition of P. falciparum M17 aminopeptidase – biochemical, QFRET, counter-screen for PfM1AAP inhibitor project, dose response (AID 588682)
# Settings: recombinant PfM17LAP, H-Leu-NHMec fluorogenic cleavage; series mostly up to 100 µM
# How it was run: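 Assay system – recombinant PfM17LAP enzyme · Amount – 5 µg/mL rPFM17LAP enzyme · Medium – Tris pH 7.5 plus 2 mM CoCl2 · Also added – NHMec-releasing fluorogenic peptide substrate at 0.1 mM · Dosing – 100–0.2 µM compound series · Incubation – 90 min, room temperature · Technique – NHMec fluorescence, excitation 370 nm, emission 460 nm · Read-out – % enzyme inhibition · Replicates – triplicate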
row,SMILES,outcome
1,CC[C@H](C)[C@H](NS(=O)(=O)c1ccc(Br)s1)C(=O)O,inactive
2,CC[C@H](C)[C@H](NC(=O)c1ccc(C(C)(C)C)cc1)C(=O)NCc1ccc(C(F)(F)F)cc1,inactive
3,O=C(NCc1ccc2c(c1)OCO2)C1CCN(S(=O)(=O)c2ccc(-c3cccc(F)c3)s2)CC1,inactive
4,COc1cccc(-c2ccc(S(=O)(=O)N3CCC(C(=O)NCc4ccc5c(c4)OCO5)CC3)s2)c1,inactive
5,O=C(NCc1ccc2c(c1)OCO2)C1CCN(S(=O)(=O)c2ccc(-c3cncc4ccccc34)s2)CC1,inactive
6,CC(=O)Nc1cccc(-c2ccc(S(=O)(=O)N3CCC(C(=O)NCc4ccc5c(c4)OCO5)CC3)s2)c1,inactive
7,CN(C)c1ccc(CNC(=O)C2CCN(S(=O)(=O)c3ccc(Br)s3)CC2)cc1,inactive
8,O=C(NCc1ccc2c(c1)OCO2)C1CCN(S(=O)(=O)c2ccc(-c3ccc(F)cc3)s2)CC1,inactive
9,CC[C@H](C)[C@H](NS(=O)(=O)c1ccc(Br)s1)C(=O)NCc1ccc(C(F)(F)F)cc1,inactive
10,COc1ccc(-c2ccc(S(=O)(=O)N3CCC(C(=O)NCc4ccc5c(c4)OCO5)CC3)s2)cc1,inactive
11,CC(C)(C)c1ccc(-c2ccc(S(=O)(=O)N3CCC(C(=O)NCc4ccc5c(c4)OCO5)CC3)s2)cc1,inactive
12,CC[C@H](C)[C@H](NC(=O)c1ccc([N+](=O)[O-])cc1)C(=O)NCc1ccc(C(F)(F)F)cc1,inactive
13,CC[C@H](C)[C@H](NC(=O)c1ccc([N+](=O)[O-])cc1)C(=O)NCc1ccc(F)cc1,inactive
14,CC[C@H](C)[C@H](NC(=O)c1ccc([N+](=O)[O-])cc1)C(=O)NCc1ccccc1,inactive
15,O=C(NCc1ccc2c(c1)OCO2)C1CCN(S(=O)(=O)c2ccc(-c3ccccc3)s2)CC1,inactive
16,CC[C@H](C)[C@H](NS(=O)(=O)c1cccs1)C(=O)NCc1ccc(F)cc1,inactive
17,CC[C@H](C)[C@H](NS(=O)(=O)c1ccc(Br)s1)C(=O)NCc1ccc(F)cc1,inactive
